Results taken from paper PMC4929832 (Nature, 2016).
Like-named read-outs stand apart in the source and are kept apart here.

Tests used:
TRKB = TRKB (Homo sapiens, UniProt Q16620); assay: kinase panel; format: biochemical
BTK = BTK (Homo sapiens, UniProt Q06187); assay: kinase panel; format: biochemical
CAMK1D = CAMK1D (Homo sapiens, UniProt Q8IU85); assay: kinase panel; format: biochemical
ITK = ITK (Homo sapiens, UniProt Q08881); assay: kinase panel; format: biochemical
DYRK1A = DYRK1A (Homo sapiens, UniProt Q13627); assay: kinase panel; format: biochemical
PRKD2 = PRKD2 (Homo sapiens, UniProt Q9BZL6); assay: kinase panel; format: biochemical
JAK2 = JAK2 (Homo sapiens, UniProt O60674); assay: kinase panel; format: biochemical
CDK3-CYCLINE = CDK3-CYCLINE (Homo sapiens, UniProt Q00526); assay: kinase panel; format: biochemical
PRKG2 = PRKG2 (Homo sapiens, UniProt Q13237); assay: kinase panel; format: biochemical
Histamine H1 receptor = Histamine H1 receptor (Homo sapiens, UniProt P35367); assay: Histamine H1 receptor assay; format: binding
DYRK3 = DYRK3 (Homo sapiens, UniProt O43781); assay: kinase panel; format: biochemical
NEK2 = NEK2 (Homo sapiens, UniProt P51955); assay: kinase panel; format: biochemical
EPH-B3 = EPH-B3 (Homo sapiens, UniProt P54753); assay: kinase panel; format: biochemical
TNK2 = TNK2 (Homo sapiens, UniProt Q07912); assay: kinase panel; format: biochemical
CK1-GAMMA2 = CK1-GAMMA2 (Homo sapiens, UniProt P78368); assay: kinase panel; format: biochemical
COX-1 = COX-1 (Homo sapiens, UniProt P23219); assay: COX-1 assay; format: biochemical
LYNB = LYNB (Homo sapiens, UniProt P07948); assay: kinase panel; format: biochemical
HaCaT cells = assay: Proliferation assay; format: cell-based; conditions: Homo sapiens, 72 h, read-out: EC50 Proliferation
Method in brief: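 Cells were maintained in 10% FBS/RPMI with penicillin/streptomycin and plated at 500 cells/well in 10% FBS RPMI. Serially diluted test compound was pin-transferred. Viability was read after 3 days by CellTiter-Glo luminescence and normalized to 0.1% DMSO-treated cells and empty wells. EC50 was obtained by non-linear regression curve fitting.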

H1 receptor [1] = biological target: T1, H1 receptor (Homo sapiens, UniProt P35367); assay: H1 receptor calcium assay; format: cell-based
P38-ALPHA = P38-ALPHA (Homo sapiens, UniProt Q16539); assay: kinase panel; format: biochemical
AMP-A2B1G1 = AMP-A2B1G1 (Homo sapiens, UniProt P54646); assay: kinase panel; format: biochemical
DAPK1 = DAPK1 (Homo sapiens, UniProt P53355); assay: kinase panel; format: biochemical
Nicotinic (CNS) Receptor = assay: Nicotinic; format: binding; conditions: human IMR32 cells
CK1-GAMMA1 = CK1-GAMMA1 (Homo sapiens, UniProt Q9HCP0); assay: kinase panel; format: biochemical
PKN2 = PKN2 (Homo sapiens, UniProt Q16513); assay: kinase panel; format: biochemical
Monoamine Oxidase A = Monoamine Oxidase A (Homo sapiens, UniProt P21397); assay: Monoamine Oxidase A assay; format: biochemical
MELK = MELK (Homo sapiens, UniProt Q14680); assay: kinase panel; format: biochemical
TIE2 = TIE2 (Homo sapiens, UniProt Q02763); assay: kinase panel; format: biochemical
FLT-1 = FLT-1 (Homo sapiens, UniProt P17948); assay: kinase panel; format: biochemical
H1 receptor [2] = biological target: T1, H1 receptor; assay: H1 receptor calcium assay; format: cell-based; remark: listed apart in the source
PDK1 = PDK1 (Homo sapiens, UniProt O15530); assay: kinase panel; format: biochemical
DYRK4 = DYRK4 (Homo sapiens, UniProt Q9NR20); assay: kinase panel; format: biochemical
PKC-GAMMA = PKC-GAMMA (Homo sapiens, UniProt P05129); assay: kinase panel; format: biochemical
JNK2 = JNK2 (Homo sapiens, UniProt P45984); assay: kinase panel; format: biochemical
CSK = CSK (Homo sapiens, UniProt P41240); assay: kinase panel; format: biochemical
CK2 = assay: kinase panel; format: biochemical; conditions: CK2, 1 μM
SRPK2 = SRPK2 (Homo sapiens, UniProt P78362); assay: kinase panel; format: biochemical
[3] = biological target: EGFR L858R/T790M in H1975 cells (Homo sapiens, UniProt P00533, L858R/T790M); assay: EGFR phosphorylation by western blotting; format: cell-based; conditions: western blot, 3h
Dopamine Transporter = Dopamine Transporter (Homo sapiens, UniProt Q01959); assay: Dopamine Transporter assay; format: binding
MST4 = MST4 (Homo sapiens, UniProt Q9P289); assay: kinase panel; format: biochemical
RET = RET (Homo sapiens, UniProt P07949); assay: kinase panel; format: biochemical
GRK6 = GRK6 (Homo sapiens, UniProt P43250); assay: kinase panel; format: biochemical

T1 sequence (P35367 whole entry): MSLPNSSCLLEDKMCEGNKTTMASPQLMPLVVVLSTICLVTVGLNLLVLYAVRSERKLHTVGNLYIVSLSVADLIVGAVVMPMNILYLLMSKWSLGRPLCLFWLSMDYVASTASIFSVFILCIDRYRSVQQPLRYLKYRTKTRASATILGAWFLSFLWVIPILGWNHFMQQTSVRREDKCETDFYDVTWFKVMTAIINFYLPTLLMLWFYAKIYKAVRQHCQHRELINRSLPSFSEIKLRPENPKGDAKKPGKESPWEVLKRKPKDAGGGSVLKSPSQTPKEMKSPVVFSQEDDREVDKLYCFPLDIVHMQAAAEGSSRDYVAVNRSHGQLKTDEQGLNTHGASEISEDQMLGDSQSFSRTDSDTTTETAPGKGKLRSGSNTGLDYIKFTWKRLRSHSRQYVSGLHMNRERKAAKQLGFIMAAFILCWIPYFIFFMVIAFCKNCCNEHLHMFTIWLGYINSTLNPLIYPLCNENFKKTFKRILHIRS
PKN2, sequence (Q16513 whole entry): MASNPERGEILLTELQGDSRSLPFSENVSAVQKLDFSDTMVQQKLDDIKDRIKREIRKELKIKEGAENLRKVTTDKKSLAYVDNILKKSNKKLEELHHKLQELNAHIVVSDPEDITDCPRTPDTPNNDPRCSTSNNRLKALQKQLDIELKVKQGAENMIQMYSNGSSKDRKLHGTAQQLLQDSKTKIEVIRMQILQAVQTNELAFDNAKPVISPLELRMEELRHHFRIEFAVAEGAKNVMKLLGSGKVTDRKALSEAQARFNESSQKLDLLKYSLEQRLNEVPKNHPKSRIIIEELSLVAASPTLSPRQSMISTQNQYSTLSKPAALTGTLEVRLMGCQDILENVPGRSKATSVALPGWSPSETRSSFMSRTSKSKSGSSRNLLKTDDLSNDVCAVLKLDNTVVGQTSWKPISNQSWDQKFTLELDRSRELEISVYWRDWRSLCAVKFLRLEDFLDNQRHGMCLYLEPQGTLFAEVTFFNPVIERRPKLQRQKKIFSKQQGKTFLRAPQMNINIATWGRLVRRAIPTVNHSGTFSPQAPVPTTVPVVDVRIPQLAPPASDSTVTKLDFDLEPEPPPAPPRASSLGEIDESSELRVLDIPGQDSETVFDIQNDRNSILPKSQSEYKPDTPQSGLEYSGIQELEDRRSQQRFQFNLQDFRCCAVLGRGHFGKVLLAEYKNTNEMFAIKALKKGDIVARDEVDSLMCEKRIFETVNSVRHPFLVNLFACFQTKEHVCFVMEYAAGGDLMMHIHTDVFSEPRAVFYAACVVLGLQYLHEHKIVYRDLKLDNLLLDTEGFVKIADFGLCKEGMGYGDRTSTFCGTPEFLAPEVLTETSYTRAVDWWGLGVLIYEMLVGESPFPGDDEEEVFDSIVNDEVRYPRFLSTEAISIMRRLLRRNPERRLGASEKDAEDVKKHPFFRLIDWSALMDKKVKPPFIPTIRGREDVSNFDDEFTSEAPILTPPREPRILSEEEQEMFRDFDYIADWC
CK1-GAMMA2, sequence (P78368 whole entry): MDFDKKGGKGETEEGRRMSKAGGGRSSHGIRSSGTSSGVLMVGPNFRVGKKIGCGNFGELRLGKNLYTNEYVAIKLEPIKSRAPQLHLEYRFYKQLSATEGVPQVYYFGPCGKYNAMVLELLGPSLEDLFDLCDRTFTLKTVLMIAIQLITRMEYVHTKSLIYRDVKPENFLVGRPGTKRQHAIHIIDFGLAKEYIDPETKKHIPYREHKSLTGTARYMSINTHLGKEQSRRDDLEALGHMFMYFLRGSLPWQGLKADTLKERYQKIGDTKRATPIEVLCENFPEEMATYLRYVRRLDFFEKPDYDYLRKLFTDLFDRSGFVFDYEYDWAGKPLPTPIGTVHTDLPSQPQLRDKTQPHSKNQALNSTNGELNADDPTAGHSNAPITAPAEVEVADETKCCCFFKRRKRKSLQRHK
RET, sequence (P07949 29-1114): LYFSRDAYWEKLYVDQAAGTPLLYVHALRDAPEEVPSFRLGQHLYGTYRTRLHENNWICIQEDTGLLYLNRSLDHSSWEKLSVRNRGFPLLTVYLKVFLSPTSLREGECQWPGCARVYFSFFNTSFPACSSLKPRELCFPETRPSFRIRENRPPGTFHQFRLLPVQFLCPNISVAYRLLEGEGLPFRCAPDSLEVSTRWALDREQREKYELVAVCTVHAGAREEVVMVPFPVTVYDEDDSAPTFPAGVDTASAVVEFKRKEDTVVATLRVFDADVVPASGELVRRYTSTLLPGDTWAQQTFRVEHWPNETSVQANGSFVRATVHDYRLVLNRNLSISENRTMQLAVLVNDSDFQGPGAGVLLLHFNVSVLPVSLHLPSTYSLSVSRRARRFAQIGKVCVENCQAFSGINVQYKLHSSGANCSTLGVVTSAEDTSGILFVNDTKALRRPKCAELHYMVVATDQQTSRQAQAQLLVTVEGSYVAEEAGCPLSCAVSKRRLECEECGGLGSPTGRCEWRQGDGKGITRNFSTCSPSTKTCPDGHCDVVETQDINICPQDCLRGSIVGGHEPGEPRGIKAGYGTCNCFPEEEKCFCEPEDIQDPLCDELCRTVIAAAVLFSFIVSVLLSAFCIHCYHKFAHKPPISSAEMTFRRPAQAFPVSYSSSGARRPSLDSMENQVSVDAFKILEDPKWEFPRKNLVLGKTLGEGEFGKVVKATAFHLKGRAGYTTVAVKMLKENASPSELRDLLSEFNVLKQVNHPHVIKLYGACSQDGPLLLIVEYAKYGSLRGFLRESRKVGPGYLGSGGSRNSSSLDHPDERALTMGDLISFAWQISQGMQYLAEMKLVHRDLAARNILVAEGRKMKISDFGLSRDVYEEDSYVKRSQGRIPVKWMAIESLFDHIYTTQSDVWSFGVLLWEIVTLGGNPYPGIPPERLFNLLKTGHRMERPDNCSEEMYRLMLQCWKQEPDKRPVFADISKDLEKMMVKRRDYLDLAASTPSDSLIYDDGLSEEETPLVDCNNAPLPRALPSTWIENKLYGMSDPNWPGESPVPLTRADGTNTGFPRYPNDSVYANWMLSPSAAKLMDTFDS
SRPK2, sequence (P78362 whole entry): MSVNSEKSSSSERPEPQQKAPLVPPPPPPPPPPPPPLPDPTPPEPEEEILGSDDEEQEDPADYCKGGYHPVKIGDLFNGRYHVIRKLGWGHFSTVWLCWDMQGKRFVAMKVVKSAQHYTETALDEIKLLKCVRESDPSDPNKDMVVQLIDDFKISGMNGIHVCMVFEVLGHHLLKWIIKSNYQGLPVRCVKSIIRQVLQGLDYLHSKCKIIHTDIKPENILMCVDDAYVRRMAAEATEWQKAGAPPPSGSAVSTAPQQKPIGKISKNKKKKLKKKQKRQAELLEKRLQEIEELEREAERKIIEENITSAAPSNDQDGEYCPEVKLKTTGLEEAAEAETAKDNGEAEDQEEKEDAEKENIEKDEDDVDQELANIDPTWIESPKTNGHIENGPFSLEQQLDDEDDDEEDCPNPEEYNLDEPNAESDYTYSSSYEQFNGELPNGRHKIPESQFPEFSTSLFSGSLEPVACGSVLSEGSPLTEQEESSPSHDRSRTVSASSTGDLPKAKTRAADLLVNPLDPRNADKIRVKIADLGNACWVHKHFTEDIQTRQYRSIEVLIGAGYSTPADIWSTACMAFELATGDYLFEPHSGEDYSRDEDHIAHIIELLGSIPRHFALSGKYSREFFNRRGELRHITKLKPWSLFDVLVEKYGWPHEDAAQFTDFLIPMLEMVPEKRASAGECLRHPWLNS
JNK2, sequence (P45984 whole entry): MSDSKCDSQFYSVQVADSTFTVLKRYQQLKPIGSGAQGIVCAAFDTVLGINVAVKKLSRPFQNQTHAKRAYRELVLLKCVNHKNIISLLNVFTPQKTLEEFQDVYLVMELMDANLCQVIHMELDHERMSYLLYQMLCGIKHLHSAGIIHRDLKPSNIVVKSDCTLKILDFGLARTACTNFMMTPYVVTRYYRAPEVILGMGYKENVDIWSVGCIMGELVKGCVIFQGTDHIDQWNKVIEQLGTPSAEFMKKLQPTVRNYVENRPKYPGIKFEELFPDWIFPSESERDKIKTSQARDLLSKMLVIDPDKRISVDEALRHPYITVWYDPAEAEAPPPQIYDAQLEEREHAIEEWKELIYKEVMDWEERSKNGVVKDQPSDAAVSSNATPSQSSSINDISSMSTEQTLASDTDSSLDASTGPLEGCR
Histamine H1 receptor, sequence (P35367 whole entry, species assumed): as the sequence (P35367 whole entry) above

For `O=C(Nc1nccs1)C(c1cc(F)ccc1O)N1Cc2ccccc2C1=O` (stereo not drawn) [EAI045, 2-(5-fluoro-2-hydroxyphenyl)-2-(1-oxo-2,3-dihydro-1H-isoindol-2-yl)-N-(1,3-thiazol-2-yl)acetamide], the inhibition at 1 µM (TRKB) was 3%, the inhibition at 1 µM (BTK) was 0% and the inhibition at 1 µM (CAMK1D) was 0%. It also gave an inhibition at 1 µM (ITK) of 0%, an inhibition at 1 µM (DYRK1A) of 0% and an inhibition at 1 µM (PRKD2) of 2%. The inhibition at 1 µM (JAK2) was 2%, the inhibition at 1 µM (CDK3-CYCLINE) was 0% and the inhibition at 1 µM (PRKG2) was 8%. For the same compound, the IC50 (Histamine H1 receptor) was > 30 µM, the inhibition at 1 µM (DYRK3) was 2% and the inhibition at 1 µM (NEK2) was 2%. The inhibition at 1 µM (EPH-B3) was 0%, the inhibition at 1 µM (TNK2) was 2% and the inhibition at 1 µM (CK1-GAMMA2) was 0%. For the same compound, the IC50 (COX-1) was > 30 µM, the inhibition at 1 µM (LYNB) was 3% and the EC50 (HaCaT cells) was > 10 µM. For the same compound, the IC50 (H1 receptor [1]) was > 30 µM, the inhibition at 1 µM (P38-ALPHA) was 0% and the inhibition at 1 µM (AMP-A2B1G1) was 0%. For the same compound, the inhibition at 1 µM (DAPK1) was 0%, the IC50 (Nicotinic (CNS) Receptor) was > 30 µM and the inhibition at 1 µM (CK1-GAMMA1) was 2%. For the same compound, the inhibition at 1 µM (PKN2) was 1%, the IC50 (Monoamine Oxidase A) was > 30 µM and the inhibition at 1 µM (MELK) was 0%. The inhibition at 1 µM (TIE2) was 0%, the inhibition at 1 µM (FLT-1) was 8% and the IC50 (H1 receptor [2]) was > 30 µM. For the same compound, the inhibition at 1 µM (PDK1) was 0%, the inhibition at 1 µM (DYRK4) was 1% and the inhibition at 1 µM (PKC-GAMMA) was 0%. For the same compound, the inhibition at 1 µM (JNK2) was 0%, the inhibition at 1 µM (CSK) was 0% and the “% inhibition” value (CK2) was 0%. For the same compound, the inhibition at 1 µM (SRPK2) was 10%, the EGFR autophosphorylation [3] was “potently decreased, but did not completely eliminate EGFR autophosphorylation” and the IC50 (Dopamine Transporter) was > 30 µM. The inhibition at 1 µM (MST4) was 0%, the inhibition at 1 µM (RET) was 0% and the inhibition at 1 µM (GRK6) was 0%.
